Series [1] concerns the target T1, 5-hydroxytryptamine receptor 2B (Homo sapiens, UniProt P41595). As to the kind of experiment: Agonist activity at human 5-HT2B receptor expressed in Flp-IN HEK293 cells assessed as induction of calcium flux up to 10 uM measured every second for 5 mins by Fluo-4 dye based FLIPR assay. Type of series: cell-based. To be noted: hek293, 5 min. On the technique in general: Calcium flux is commonly read through the fluorescence of an indicator in the cells.

The target of series [2] is T2, 5-hydroxytryptamine receptor 2C (Homo sapiens) (UniProt P28335).
T2 sequence (whole entry): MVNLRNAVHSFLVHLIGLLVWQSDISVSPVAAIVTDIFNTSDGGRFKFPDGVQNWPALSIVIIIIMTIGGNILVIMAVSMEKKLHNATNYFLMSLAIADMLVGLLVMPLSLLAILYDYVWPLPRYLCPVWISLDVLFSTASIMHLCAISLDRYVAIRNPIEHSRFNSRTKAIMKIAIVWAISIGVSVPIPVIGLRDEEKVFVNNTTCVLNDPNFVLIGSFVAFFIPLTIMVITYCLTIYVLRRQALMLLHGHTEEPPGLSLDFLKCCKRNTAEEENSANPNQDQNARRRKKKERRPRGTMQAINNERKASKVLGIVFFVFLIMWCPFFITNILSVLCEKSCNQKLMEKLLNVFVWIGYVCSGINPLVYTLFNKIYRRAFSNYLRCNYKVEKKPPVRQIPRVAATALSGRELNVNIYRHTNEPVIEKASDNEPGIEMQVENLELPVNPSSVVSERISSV
As to the kind of experiment: Agonist activity at human 5-HT2C-INI receptor isoform expressed in Flp-IN HEK293 cells assessed as induction of Gq-mediated calcium flux up to 10 uM measured every second for 5 mins by Fluo-4 dye based FLIPR assay. It is filed as functional, cell-based.

Series [3] deals with T3, 5-hydroxytryptamine receptor 2A (Homo sapiens, UniProt P28223). Nature of the series: Agonist activity at human 5-HT2A receptor expressed in Flp-IN HEK293 cells assessed as induction of calcium flux up to 10 uM measured every second for 5 mins by Fluo-4 dye based FLIPR assay. It is filed as cell-based. To be noted: hek293, 5 min.
Series [4] concerns the target 5-HT2A receptor (Homo sapiens, UniProt P28223). Nature of the series: Agonist activity at human 5-HT2A receptor expressed in Flp-IN HEK293 cells assessed as induction of calcium flux measured every second for 5 mins by Fluo-4 dye based FLIPR assay relative to serotonin. Type of series: cell-based. Particulars: Flp-IN HEK293 cells expressing human 5-HT2A receptor.
Series [5] deals with T1, 5-hydroxytryptamine receptor 2B. As to the kind of experiment: Agonist activity at human 5-HT2B receptor expressed in Flp-IN HEK293 cells assessed as induction of calcium flux measured every second for 5 mins by Fluo-4 dye based FLIPR assay. It is filed as cell-based.
For series [6], the target named is T3, 5-hydroxytryptamine receptor 2A. As to the kind of experiment: Agonist activity at human 5-HT2A receptor expressed in Flp-IN HEK293 cells assessed as induction of calcium flux measured every second for 5 mins by Fluo-4 dye based FLIPR assay. Type of series: cell-based.
The target of series [7] is 5-HT2B receptor (Homo sapiens, UniProt P41595). As to the kind of experiment: Agonist activity at human 5-HT2B receptor expressed in Flp-IN HEK293 cells assessed as induction of calcium flux measured every second for 5 mins by Fluo-4 dye based FLIPR assay relative to serotonin. To be noted: Flp-IN HEK293 cells expressing human 5-HT2B receptor. Type of series: cell-based.

Series [8] concerns the target T4, 5-hydroxytryptamine receptor 2C (Homo sapiens, UniProt P28335).
T4 sequence (P28335 whole entry): T2 sequence (whole entry)
As to the kind of experiment: Agonist activity at human 5-HT2C-INI receptor isoform expressed in Flp-IN HEK293 cells assessed as induction of Gq-mediated calcium flux measured every second for 5 mins by Fluo-4 dye based FLIPR assay. It is filed as functional, cell-based.

The species named for series [9] is Homo sapiens. As to the kind of experiment: Selectivity ratio of EC50 for human 5HT2B receptor to EC50 for human 5HT2C-INI receptor.
In series [10] the target is T2, 5-hydroxytryptamine receptor 2C (Homo sapiens). Nature of the series: Agonist activity at human 5-HT2C-INI receptor isoform expressed in Flp-IN HEK293 cells assessed as induction of Gq-mediated calcium flux measured every second for 5 mins by Fluo-4 dye based FLIPR assay relative to serotonin. Type of series: functional, cell-based.
In series [11] the test system is Mus musculus. Nature of the series: Antipsychotic activity in PCP-induced hyperactivity C57BL/6J mouse model assessed as reduction in PCP-induced hyper-locomotion at 3 mg/kg, ip preincubated for 15 mins followed by PCP addition measured after 60 mins. It is filed as functional, organism-based. The gist of the method: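 Male C57BL/6J mice, 9–10 weeks old. […] PCP 5 mg/kg followed, with activity recorded a further 60 min. Read-out was total distance from infrared beam breaks, analysed by one-way ANOVA.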

Series [12] concerns Mus musculus. Nature of the series: Toxicity in C57BL/6J mouse assessed as reduction in baseline locomotive activity at 3 mg/kg, ip after 15 mins. Type of series: organism-based. To be noted: in vivo.
For series [13], the system named is Mus musculus. Nature of the series: Antipsychotic activity in AMPH-induced hyperactivity C57BL/6J mouse model assessed as reduction in amphetamine-induced hyper-locomotion at 3 mg/kg, ip preincubated for 15 mins followed by AMPH addition measured after 90 mins. Type of series: functional, organism-based.
The target in series [14] is T2, 5-hydroxytryptamine receptor 2C (Homo sapiens). As to the kind of experiment: Agonist activity at tTA containing TEV cleavage site-fused 5-HT2C-INI receptor isoform (unknown origin) expressed in TEV-fused beta-arrestin2 expressing HEK cells assessed as induction of beta-arrestin2 recruitment after 20 hrs by Tango assay relative to serotonin. It is filed as cell-based. The gist of the method: (§1)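 HTLA cells (HEK cells with TEV-fused β-arrestin-2 and tTA-driven luciferase) transfected with tTA-fused 5-HT2C-INI receptor carrying a TEV site. Luminescence read after 20 min lysis at room temperature. Normalized to % 5-HT and fitted sigmoidally. NA means no activity up to 10 μM. Mean of n = 3.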
(In general: Arrestin recruitment assays detect the binding of arrestin to an activated receptor.)

For series [15], the target named is T4, 5-hydroxytryptamine receptor 2C. As to the kind of experiment: Agonist activity at tTA containing TEV cleavage site-fused 5-HT2C-INI receptor isoform (unknown origin) expressed in TEV-fused beta-arrestin2 expressing HEK cells assessed as induction of beta-arrestin2 recruitment after 20 hrs by Tango assay. Type of series: cell-based.
Series [16] concerns the target T2, 5-hydroxytryptamine receptor 2C (Homo sapiens). As to the kind of experiment: Ratio of Emax to EC50 for human 5-HT2C-INI receptor isoform expressed in Flp-IN HEK293 cells. It is filed as cell-based.
For series [17] the target is unchanged. Nature of the series: Ratio of Emax to EC50 for tTA containing TEV cleavage site-fused 5-HT2C-INI receptor isoform (unknown origin) expressed in TEV-fused beta-arrestin2 expressing HEK cells assessed as induction of beta-arrestin2 recruitment activity. Type of series: cell-based.
Series [18] has the same target. Nature of the series: Agonist activity at tTA containing TEV cleavage site-fused 5-HT2C-INI receptor isoform (unknown origin) expressed in TEV-fused beta-arrestin2 expressing HEK cells assessed as induction of beta-arrestin2 recruitment up to 10 uM after 20 hrs by Tango assay. Type of series: cell-based. A digest of the protocol:
as §1

The values that follow come from ChEMBL document CHEMBL4011649 (J Med Chem, 2017).

Activity calls are given as the source filed them. No cut-off for these calls is given here.

T1 sequence (P41595 whole entry): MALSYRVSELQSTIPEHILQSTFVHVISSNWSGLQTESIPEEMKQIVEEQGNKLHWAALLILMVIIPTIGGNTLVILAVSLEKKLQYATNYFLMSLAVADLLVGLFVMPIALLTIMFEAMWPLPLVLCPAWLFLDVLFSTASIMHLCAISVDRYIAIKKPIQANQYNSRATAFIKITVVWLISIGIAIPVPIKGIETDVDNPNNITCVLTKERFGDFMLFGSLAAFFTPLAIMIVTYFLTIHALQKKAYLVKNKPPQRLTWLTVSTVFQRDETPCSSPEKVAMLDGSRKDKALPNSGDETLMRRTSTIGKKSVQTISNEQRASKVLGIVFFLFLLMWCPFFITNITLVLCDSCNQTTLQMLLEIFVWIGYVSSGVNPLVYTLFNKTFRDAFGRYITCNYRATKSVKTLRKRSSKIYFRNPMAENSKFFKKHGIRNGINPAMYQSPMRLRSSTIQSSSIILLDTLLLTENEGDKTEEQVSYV
5-HT2B receptor, sequence (P41595 whole entry): as above
T3 sequence (P28223 whole entry): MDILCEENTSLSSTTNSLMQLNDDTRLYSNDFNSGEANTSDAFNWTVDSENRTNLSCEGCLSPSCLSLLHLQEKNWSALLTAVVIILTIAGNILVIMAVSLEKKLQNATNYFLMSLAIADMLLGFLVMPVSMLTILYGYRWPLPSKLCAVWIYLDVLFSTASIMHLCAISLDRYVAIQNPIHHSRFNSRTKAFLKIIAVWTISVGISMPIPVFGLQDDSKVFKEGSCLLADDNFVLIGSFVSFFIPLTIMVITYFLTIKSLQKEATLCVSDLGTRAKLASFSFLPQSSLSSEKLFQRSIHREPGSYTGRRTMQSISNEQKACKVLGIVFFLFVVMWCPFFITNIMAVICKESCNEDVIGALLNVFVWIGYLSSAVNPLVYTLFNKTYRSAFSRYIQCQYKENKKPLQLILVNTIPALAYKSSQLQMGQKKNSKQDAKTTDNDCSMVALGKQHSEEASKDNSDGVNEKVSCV
5-HT2A receptor, sequence (P28223 whole entry): as above

In the case of `COc1ccc(CNC[C@@H]2C[C@H]2c2cc(F)ccc2OC)cc1.Cl`, the Activity result in series [1] and in [3] was “Not Active” throughout. Also, in series [2], the result was inactive.
Turning to `COc1ccc(F)cc1C1CC1CNCc1ccccc1OCCF` (racemic), the Emax (commonly the maximal effect, on the per cent scale that the assay sets) at 5 min in series [4] turned out to be 80%; in [7], 11%. The values for the EC50 in series [5], in series [6] and in [8] (read-out: EC50) were 56 nM, 398 nM and 28 nM, respectively. In [9], the Ratio EC50 is 2. Besides, the Emax in series [10] amounted to 16%.
For the compound `COc1ccccc1CNC[C@@H]1C[C@H]1c1cc(F)ccc1OC`, the Emax at 5 min in series [4] came to 94%; in series [7], 72%. In addition, in series [5], the EC50 turned out to be 570 nM. The Emax in series [10] came out at 104%.
Take `C[C@H]1CNCCc2ccc(Cl)cc21` [LORCASERIN]: the result in [11] was inactive. In series [12], the Activity result is listed as “Toxic”. Also, the outcome in series [13] was Active.
Turning to `COc1ccc(F)cc1C1CC1CNCC1CCCCC1.Cl` (racemic), the Activity entry in series [1] and in [3] was “Not Active” each time. Moreover, the EC50 in series [8] (read-out: EC50) was 95 nM. For the same compound, in series [10], the Emax is 15%.
For the compound `COc1ccc(F)cc1C1CC1CNCC1CC1.Cl` (racemic), the Emax at 5 min in [4] was 43%. The Activity result in series [1] is “Not Active”. For the same compound, in series [6], the EC50 is 4260 nM. Also, in series [2], the outcome was inactive.
Turning to `COc1ccccc1CNC[C@H]1C[C@@H]1c1cc(F)ccc1OCCF`, the Emax at 5 min in [4] stood at 78%; in series [7] it was 22%. The Emax in series [14] amounted to 54%; in [10] it was 93%.
Consider `C=CCOc1ccc(F)cc1[C@H]1C[C@@H]1CNCc1ccccc1OC`, for which the EC50 in series [15] is 22.7 nM; in series [5], 113 nM; in series [6], 28 nM; in [8] (read-out: EC50) it was 9.2 nM; in series [8] (read-out: pEC50 (converted)), 8.91 nM. Besides, the Emax at 5 min was determined as 80% in [4] and 28% in series [7]. Besides, the Emax is 56% in series [14] and 97% in series [10]. For the same compound, the log(ratio) in series [16] amounted to 8.02; in [17] it was 7.39.
On to `COc1ccc(F)cc1C1CC1CNCc1cccc2ccsc12` (racemic), for which the values for the maximal response (Emax) at 5 min in series [4] and in series [7] were 70% and 79%, respectively. The results for the EC50 in series [5], in [6] and in [8] (read-out: EC50) were 807 nM, 2220 nM and 777 nM, respectively. Also, in [10], the Emax was found to be 94%.
Regarding `COc1ccc(F)cc1C1CC1CNC1CC1` (racemic), the maximal effect (Emax) at 5 min in series [4] was 69%; in [7], 14%. Further, the EC50 in series [5] is 641 nM; in series [6], 1090 nM; in [8] (read-out: EC50), 399 nM. Moreover, the Emax in [10] stood at 70%.
As for `CNC[C@H]1C[C@@H]1c1cc(F)ccc1OCCF.Cl`, the Activity result in [1] and in series [3] was “Not Active” in each case. Further, the outcome in [2] was inactive.
As for `COc1ccc(F)cc1[C@H]1C[C@@H]1CNCc1cccs1.Cl`, the maximum response (Emax) at 5 min in series [4] was 34%. Moreover, the Activity result in series [1] is recorded as “Not Active”. For the same compound, the values for the EC50 in [6] and in series [8] (read-out: EC50) were 438 nM and 120 nM, respectively. The log(ratio) in series [16] is 6.7. Besides, the outcome in series [18] was inactive. Moreover, the Emax in series [10] came out at 60%.
As for `COc1ccc(CNC[C@H]2C[C@@H]2c2cc(F)ccc2OC)cc1.Cl`, the Activity result in series [1] and in series [3] was “Not Active” in each case. Moreover, the EC50 in series [8] (read-out: EC50) turned out to be 1200 nM. In addition, the Emax in series [10] was 71%.
Turning to `COc1ccc(F)cc1C1CC1CNCc1cccc2cc[nH]c12.Cl` (racemic), the Activity entry in [1] and in series [3] was “Not Active” each time. Also, the result in series [2] was inactive.
With `COc1ccc(F)cc1C1CC1CNCc1cccnc1OC` (racemic), the Emax at 5 min was 66% in [4] and 32% in series [7]. Also, the EC50 in series [5] turned out to be 274 nM; in [6] it was 1290 nM; in [8] (read-out: EC50) it was 433 nM. For the same compound, the Emax in series [10] turned out to be 65%.
In the case of `COc1ccc(F)cc1C1CC1CNCc1cccc2cccnc12` (racemic), the figures for the Emax at 5 min in [4] and in series [7] were 69% and 73%, respectively. Further, the EC50 in series [5] turned out to be 87 nM; in series [6], 460 nM; in series [8] (read-out: EC50) it was 530 nM. The Emax in series [10] came to 84%.
Take `CNC[C@H]1C[C@@H]1c1cc(F)ccc1OC`: the values for the Emax at 5 min in series [4] and in series [7] were 79% and 54%, respectively. Moreover, the EC50 was 89 nM in series [5], 271 nM in series [6] and 23 nM in series [8] (read-out: EC50). Besides, the log(ratio) in [16] is 7.49. In addition, the outcome in series [18] was inactive. For the same compound, the Emax in series [10] was 71%.
For `COc1ccc(F)cc1C1CC1CNCc1ccccc1C(N)=O` (racemic), the values for the maximal response (Emax) at 5 min in series [4] and in [7] were 67% and 82%, respectively. The EC50 came out at 335 nM in series [5], 1310 nM in [6] and 409 nM in [8] (read-out: EC50). Besides, in [10], the Emax came to 31%.
Take `C=CCOc1ccc(F)cc1[C@H]1C[C@@H]1CNC.Cl`: the Emax at 5 min in series [4] came out at 19%. The Activity entry in [1] is recorded as “Not Active”. Also, the EC50 came to 284 nM in [6] and 13 nM in series [8] (read-out: EC50). Besides, the Emax in series [10] is 15%.
Take `COc1ccc(F)cc1C1CC1CNCc1ccccc1C#N` (racemic): the maximal response (Emax) at 5 min in series [4] stood at 63%; in series [7], 82%. Besides, the EC50 in [5] was 238 nM; in series [6], 721 nM; in series [8] (read-out: EC50), 245 nM. Further, the Emax in [10] was determined as 30%.
